# From ChEMBL document CHEMBL1125736, “N-[(omega-amino-1-hydroxyalkyl)phenyl]methanesulfonamide derivatives with class III antiarrhythmic activity” (1991)
# How the values were obtained:
# Oryctolagus cuniculus [1] = organism: Oryctolagus cuniculus; assay: Tested for effective refractory period measured at a pacing rate of 1 Hz in vitro with rabbit heart tissue preparations.; assay type: functional
# Summary of the method: (§1)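 Isolated rabbit heart tissues, all from one heart, each its own baseline; 2 h equilibration, perfusate changed every 15 min, basal stimulation 2 Hz between measurements. Exposed to 10^-7, 10^-6 and 10^-5 M drug, 15 min each; values reported at 10^-5 M as percent change from baseline. Drug solutions prepared daily in glass-distilled water. Force and rate recorded on polygraph.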
# Oryctolagus cuniculus [2] = organism: Oryctolagus cuniculus; assay: Tested for effective refractory period measured at a pacing rate of 3 Hz in vitro with rabbit heart tissue preparations.; assay type: functional; parameters: unit: %; summary of the method: as §1
# Oryctolagus cuniculus [3] = organism: Oryctolagus cuniculus; assay: Tested for conduction time measured at a pacing rate of 3 Hz in vitro with rabbit heart tissue preparations.; assay type: functional; summary of the method: as §1
# Oryctolagus cuniculus [4] = organism: Oryctolagus cuniculus; assay: Tested for force of contraction measured in mg at a pacing rate of 2 Hz in vitro with rabbit heart tissue preparations.; assay type: functional; summary of the method: as §1
# Oryctolagus cuniculus [5] = organism: Oryctolagus cuniculus; assay: Tested for conduction time measured at a pacing rate of 1 Hz in vitro with rabbit heart tissue preparations.; assay type: functional; summary of the method: as §1
# Oryctolagus cuniculus [6] = organism: Oryctolagus cuniculus; assay: Tested for rate automaticity measured in beats per minute from unpaced right atria of rabbit heart.; assay type: functional; summary of the method: as §1
# Canis familiaris [7] = assay: Conduction time from Q wave to T wave of lead II electrocardiogram was tested in dogs at a dose of 1.0 mg/kg through intravenous administration. (baseline value- 352+/-7); assay type: functional, Canis lupus familiaris
# Canis familiaris [8] = assay: Conduction time from Q wave to T wave of lead II electrocardiogram was tested in dogs at a dose of 10 mg/kg through intravenous administration. (baseline value- 352+/-7); assay type: functional, Canis lupus familiaris
# Canis familiaris [9] = assay: Conduction time from Q wave to T wave of lead II electrocardiogram was tested in dogs at a dose of 3.0 mg/kg through intravenous administration. (baseline value- 352+/-7); assay type: functional, Canis lupus familiaris
# Canis familiaris [10] = assay: Conduction time from the His bundle to the onset of ventricular depolarizations was tested in dogs at a dose of 1.0 mg/kg through intravenous administration. (baseline value- 17+/-1 ); assay type: functional, Canis lupus familiaris, Cardiac ventricle
# Canis familiaris [11] = assay: Conduction time from the His bundle to the onset of ventricular depolarizations was tested in dogs at a dose of 10.0 mg/kg through intravenous administration. (baseline value- 17+/-1 ); assay type: functional, Canis lupus familiaris, Cardiac ventricle
# Canis familiaris [12] = assay: Conduction time from the His bundle to the onset of ventricular depolarizations was tested in dogs at a dose of 3.0 mg/kg through intravenous administration. (baseline value- 17+/-1 ); assay type: functional, Canis lupus familiaris, Cardiac ventricle
# Canis familiaris [13] = assay: Compound was tested in vivo in dogs at a dose of 1.0 mg/kg through intravenous route and time at which sustained ventricular arrhythmias were induced was recorded.(Base line value-2); assay type: functional, Canis lupus familiaris, Cardiac ventricle
# Summary of the method: (§2)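 Dogs with myocardial infarction were studied 3-9 days after infarction. They were reanesthetized with pentobarbital, ventilated, and electrodes were placed via thoracotomy; blood gases were monitored. Control ERPs and reproducible inducibility were set by programmed electrical stimulation, then cumulative iv doses were given. Agents were in glass-distilled water or NaOH-neutralized saline (pH 6.7-7.0). Animals were counted per category: NI, nonsustained, sustained, VF, or AV block preventing atrial pacing.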
# Canis familiaris [14] = assay: Compound was tested in vivo in dogs at a dose of 1.0 mg/kg through intravenous route and time at which ventricular arrhythmias were not indicible was recorded.(Base line value-5); assay type: functional, Canis lupus familiaris, Cardiac ventricle; summary of the method: as §2
# Canis familiaris [15] = assay: Compound was tested in vivo in dogs at a dose of 1.0 mg/kg through intravenous route and time at which ventricular fibrillation was induced was recorded.(Base line value-3); assay type: functional, Canis lupus familiaris, Cardiac ventricle; summary of the method: as §2
# Canis familiaris [16] = assay: Compound was tested in vivo in dogs at a dose of 10.0 mg/kg through intravenous route and time at which conduction block at the atrioventricular node prevented atrial pacing was recorded.(Base line value-0); assay type: functional, Canis lupus familiaris; summary of the method: as §2
# Canis familiaris [17] = assay: Conduction time from the atrium to His bundle was tested in dogs at a dose of 1.0 mg/kg through intravenous administration. (baseline value- 73+/-3 ); assay type: functional, Canis lupus familiaris
# Canis familiaris [18] = assay: Conduction time from the atrium to His bundle was tested in dogs at a dose of 10.0 mg/kg through intravenous administration. (baseline value- 73+/-3 ); assay type: functional, Canis lupus familiaris
# Canis familiaris [19] = assay: Conduction time from the atrium to His bundle was tested in dogs at a dose of 3.0 mg/kg through intravenous administration. (baseline value 73+/-3 ); assay type: functional, Canis lupus familiaris
# Canis familiaris [20] = assay: Compound was tested in vivo in dogs at a dose of 0.3 mg/kg through intravenous route and time at which conduction block at the atrioventricular node prevented atrial pacing was recorded.(Base line value-0); assay type: functional, Canis lupus familiaris; summary of the method: as §2
# Canis familiaris [21] = assay: Compound was tested in vivo in dogs at a dose of 10.0 mg/kg through intravenous route and time at which nonsustained ventricular arrhythmias were induced was recorded.(Base line value-1); assay type: functional, Canis lupus familiaris, Cardiac ventricle; summary of the method: as §2
# Canis familiaris [22] = assay: Compound was tested in vivo in dogs at a dose of 10.0 mg/kg through intravenous route and time at which sustained ventricular arrhythmias were induced was recorded.(Base line value-2); assay type: functional, Canis lupus familiaris, Cardiac ventricle; summary of the method: as §2
# Canis familiaris [23] = assay: Compound was tested in vivo in dogs at a dose of 10.0 mg/kg through intravenous route and time at which ventricular fibrillation was induced was recorded.(Base line value-6); assay type: functional, Canis lupus familiaris, Cardiac ventricle; settings: in the assay text read “Base line value-3” for “Base line value-6”; summary of the method: as §2
# Canis familiaris [24] = assay: Compound was tested in vivo in dogs at a dose of 10 mg/kg through intravenous route and time at which ventricular arrhythmias were not indicible was recorded.(Base line value-5); assay type: functional, Canis lupus familiaris, Cardiac ventricle; summary of the method: as §2
# Canis familiaris [25] = assay: Compound was tested in vivo in dogs at a dose of 3.0 mg/kg through intravenous route and time at which conduction block at the atrioventricular node prevented atrial pacing was recorded.(Base line value-0); assay type: functional, Canis lupus familiaris; summary of the method: as §2
# Canis familiaris [26] = assay: Compound was tested in vivo in dogs at a dose of 3.0 mg/kg through intravenous route and time at which nonsustained ventricular arrhythmias were induced was recorded.(Base line value-1); assay type: functional, Canis lupus familiaris, Cardiac ventricle; settings: in the assay text read “Base line value-0” for “Base line value-1”; summary of the method: as §2
# Canis familiaris [27] = assay: Compound was tested in vivo in dogs at a dose of 3.0 mg/kg through intravenous route and time at which sustained ventricular arrhythmias were induced was recorded.(Base line value-2); assay type: functional, Canis lupus familiaris, Cardiac ventricle; summary of the method: as §2
# Canis familiaris [28] = assay: Compound was tested in vivo in dogs at a dose of 3.0 mg/kg through intravenous route and time at which ventricular fibrillation was induced was recorded.(Base line value-6); assay type: functional, Canis lupus familiaris, Cardiac ventricle; settings: in the assay text read “Base line value-3” for “Base line value-6”; summary of the method: as §2
# Canis familiaris [29] = assay: Conduction time for ventricular refractory period of the first premature stimulus was tested in dogs at a dose of 1.0 mg/kg through intravenous administration. (baseline value- 137+/-4); assay type: functional, Canis lupus familiaris, Cardiac ventricle
# Canis familiaris [30] = assay: Compound was tested in vivo in dogs at a dose of 0.1 mg/kg through intravenous route and time at which conduction block at the atrioventricular node prevented atrial pacing was recorded.(Base line value-0); assay type: functional, Canis lupus familiaris; summary of the method: as §2
# Canis familiaris [31] = assay: Conduction time for ventricular refractory period of the first premature stimulus was tested in dogs at a dose of 10.0 mg/kg through intravenous administration. (baseline value- 137+/-4); assay type: functional, Canis lupus familiaris, Cardiac ventricle
# Canis familiaris [32] = assay: Conduction time for ventricular refractory period of the first premature stimulus was tested in dogs at a dose of 3.0 mg/kg through intravenous administration. (baseline value- 137+/-4); assay type: functional, Canis lupus familiaris, Cardiac ventricle
# Canis familiaris [33] = assay: Compound was tested in vivo in dogs at a dose of 1.0 mg/kg through intravenous route and time at which conduction block at the atrioventricular node prevented atrial pacing was recorded.(Base line value-0); assay type: functional, Canis lupus familiaris; summary of the method: as §2
# Canis familiaris [34] = assay: Compound was tested in vivo in dogs at a dose of 1.0 mg/kg through intravenous route and time at which nonsustained ventricular arrhythmias were induced was recorded.(Base line value-0); assay type: functional, Canis lupus familiaris, Cardiac ventricle; summary of the method: as §2
# Canis familiaris [35] = assay: Conduction time for ventricular refractory period of the second premature stimulus was tested in dogs at a dose of 1.0 mg/kg through intravenous administration. (baseline value- 123+/-4); assay type: functional, Canis lupus familiaris, Cardiac ventricle
# Canis familiaris [36] = assay: Conduction time for ventricular refractory period of the second premature stimulus was tested in dogs at a dose of 10 mg/kg through intravenous administration. (baseline value- 123+/-4); assay type: functional, Canis lupus familiaris, Cardiac ventricle
# Canis familiaris [37] = assay: Conduction time for ventricular refractory period of the second premature stimulus was tested in dogs at a dose of 3.0 mg/kg through intravenous administration. (baseline value- 123+/-4); assay type: functional, Canis lupus familiaris, Cardiac ventricle
# Canis familiaris [38] = assay: Compound was tested in vivo in dogs at a dose of 3.0 mg/kg through intravenous route and number of animals in which ventricular arrhythmias were not inducible was recorded.(Base line value-5)
compound,measurement,setting,value
CCCCCCCN(CC)CCCC(O)c1cccc(NS(C)(=O)=O)c1 (centres undefined),ERP1,Oryctolagus cuniculus [1],25.2
same,ERP3,Oryctolagus cuniculus [2],19
same,CT3,Oryctolagus cuniculus [3],54
same,FOC,Oryctolagus cuniculus [4],-15
same,CT1,Oryctolagus cuniculus [5],21.3
same,Rate,Oryctolagus cuniculus [6],-16
CCCCCCCN(CC)CCCC(O)c1ccc(Cl)cc1.Cl (centres undefined),ERP1,Oryctolagus cuniculus [1],10.5
same,ERP3,Oryctolagus cuniculus [2],14
same,FOC,Oryctolagus cuniculus [4],-21
same,CT1,Oryctolagus cuniculus [5],4
same,Rate,Oryctolagus cuniculus [6],-12
CCCCCCCNCCCC(O)c1ccc(NS(C)(=O)=O)cc1 (centres undefined),ERP1,Oryctolagus cuniculus [1],0.4
same,ERP3,Oryctolagus cuniculus [2],6.8
same,CT3,Oryctolagus cuniculus [3],8.3
same,FOC,Oryctolagus cuniculus [4],-12.1
same,CT1,Oryctolagus cuniculus [5],-7.4
same,Rate,Oryctolagus cuniculus [6],-25
CCCCCCCN(CC)CCCCc1ccc(NS(C)(=O)=O)cc1,ERP1,Oryctolagus cuniculus [1],28.3
same,ERP3,Oryctolagus cuniculus [2],19.2
same,CT3,Oryctolagus cuniculus [3],140
same,FOC,Oryctolagus cuniculus [4],-24.2
same,CT1,Oryctolagus cuniculus [5],67.2
same,Rate,Oryctolagus cuniculus [6],-27
CC(C)NCC(O)c1ccc(NS(C)(=O)=O)cc1.Cl (centres undefined) [SOTALOL HYDROCHLORIDE],Time,Canis familiaris [7],197 ms
same,Time,Canis familiaris [8],181 ms
same,Time,Canis familiaris [9],197 ms
same,Time,Canis familiaris [10],40 ms
same,Time,Canis familiaris [11],42 ms
same,Time,Canis familiaris [12],39 ms
same,Time,Canis familiaris [13],2 animals
same,Time,Canis familiaris [14],8 animals
same,Time,Canis familiaris [15],0 animals
same,Time,Canis familiaris [16],4 animals
same,Time,Canis familiaris [17],77 ms
same,Time,Canis familiaris [18],107 ms
same,Time,Canis familiaris [19],90 ms
same,Time,Canis familiaris [20],0 animals
same,Time,Canis familiaris [21],1 animals
same,Time,Canis familiaris [22],0 animals
same,Time,Canis familiaris [23],0 animals
same,Time,Canis familiaris [24],5 animals
same,Time,Canis familiaris [25],0 animals
same,Time,Canis familiaris [26],2 animals
same,Time,Canis familiaris [27],1 animals
same,Time,Canis familiaris [28],0 animals
same,Time,Canis familiaris [29],145 ms
same,Time,Canis familiaris [30],0 animals
same,Time,Canis familiaris [31],157 ms
same,Time,Canis familiaris [32],152 ms
same,Time,Canis familiaris [33],0 animals
same,Time,Canis familiaris [34],0 animals
same,Time,Canis familiaris [35],126 ms
same,Time,Canis familiaris [36],141 ms
same,Time,Canis familiaris [37],138 ms
same,ERP1,Oryctolagus cuniculus [1],7.3
same,ERP3,Oryctolagus cuniculus [2],4.9
same,FOC,Oryctolagus cuniculus [4],6
same,CT1,Oryctolagus cuniculus [5],-11.7
same,Rate,Oryctolagus cuniculus [6],-10
same,Number of animals not inducible,Canis familiaris [38],7 animals
CCCCCCCN(C)CCCC(O)c1ccc(NS(C)(=O)=O)cc1 (centres undefined),ERP1,Oryctolagus cuniculus [1],16.5
same,ERP3,Oryctolagus cuniculus [2],17.2
same,CT3,Oryctolagus cuniculus [3],70
same,FOC,Oryctolagus cuniculus [4],8.5
same,CT1,Oryctolagus cuniculus [5],13
same,Rate,Oryctolagus cuniculus [6],-34
CCCCCCCCN(CC)CCCC(O)c1ccc(NS(C)(=O)=O)cc1 (centres undefined),ERP1,Oryctolagus cuniculus [1],5.3
same,ERP3,Oryctolagus cuniculus [2],4.3
same,CT3,Oryctolagus cuniculus [3],29.8
same,FOC,Oryctolagus cuniculus [4],0.7
same,CT1,Oryctolagus cuniculus [5],17.3
same,Rate,Oryctolagus cuniculus [6],-28
CS(=O)(=O)Nc1ccc(C(O)CCCN2CCCCCC2)cc1 (centres undefined),ERP1,Oryctolagus cuniculus [1],17.1
same,ERP3,Oryctolagus cuniculus [2],18.3
same,CT3,Oryctolagus cuniculus [3],0.2
same,FOC,Oryctolagus cuniculus [4],3.4
same,CT1,Oryctolagus cuniculus [5],1
same,Rate,Oryctolagus cuniculus [6],-11
CCCCCCCN(CC)CCC(O)c1ccc(NS(C)(=O)=O)cc1 (centres undefined),ERP1,Oryctolagus cuniculus [1],37.5
same,ERP3,Oryctolagus cuniculus [2],39.3
same,CT3,Oryctolagus cuniculus [3],40.3
same,FOC,Oryctolagus cuniculus [4],-23
same,CT1,Oryctolagus cuniculus [5],15.7
same,Rate,Oryctolagus cuniculus [6],-35
